For this assay, the target named is T1, recombinant human (rh) ECE-1 (Homo sapiens, UniProt P42892).
T1 sequence (P42892 1-770): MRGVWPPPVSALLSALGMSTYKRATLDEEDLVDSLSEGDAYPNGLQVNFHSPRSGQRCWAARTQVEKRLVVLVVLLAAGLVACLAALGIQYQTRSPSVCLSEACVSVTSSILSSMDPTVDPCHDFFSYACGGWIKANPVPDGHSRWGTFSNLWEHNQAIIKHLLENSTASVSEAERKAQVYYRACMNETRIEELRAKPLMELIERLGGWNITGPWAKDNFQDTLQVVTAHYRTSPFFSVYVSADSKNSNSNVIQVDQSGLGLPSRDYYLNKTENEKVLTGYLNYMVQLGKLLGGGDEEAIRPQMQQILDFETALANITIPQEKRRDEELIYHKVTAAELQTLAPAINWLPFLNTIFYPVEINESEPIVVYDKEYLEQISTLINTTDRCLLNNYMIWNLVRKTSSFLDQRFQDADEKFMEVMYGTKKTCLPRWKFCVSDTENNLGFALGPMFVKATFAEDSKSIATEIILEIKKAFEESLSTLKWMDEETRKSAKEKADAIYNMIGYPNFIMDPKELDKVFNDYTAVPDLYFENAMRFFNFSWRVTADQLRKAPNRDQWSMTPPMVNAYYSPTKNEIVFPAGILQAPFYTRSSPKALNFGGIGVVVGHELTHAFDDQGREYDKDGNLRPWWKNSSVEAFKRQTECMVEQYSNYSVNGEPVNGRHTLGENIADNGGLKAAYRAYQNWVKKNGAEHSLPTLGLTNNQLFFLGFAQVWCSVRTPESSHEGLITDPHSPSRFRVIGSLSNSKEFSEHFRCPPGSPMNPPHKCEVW
The assay can be described thus: Peptide degradation by rhECE-1. It counts as biochemical. The following applies: inhibitor 100 μM. The procedure, abridged:
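Where used, the ECE-1 inhibitor (100 μM) was preincubated with enzyme on ice for 30 min at matching pH before substrate was added. Products were resolved by reversed-phase HPLC and identified by MALDI TOF/TOF mass spectrometry.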

Each structure is given as a SMILES string.

For the compound `Cc1nn(-c2ccccc2)c(NC(=O)NS(=O)(=O)c2ccc(Cl)cc2)c1C#N.[Na]` [SM-19712], under “preincubated with ECE-1 on ice 30 min, pH 5.5”, the “Effect on rhECE-1 degradation of CGRP” value is “abolished”. In addition, for the setting “rhECE-1 83 nM, pH 5.5 and 7.4”, the “Effect on rhECE-1 degradation of BK” value is “prevented this degradation”.

For the origin of these results see PMC2099187 (The Journal of Cell Biology, 2007).
